What was measured:
Format in all cases: functional
Conditions in all cases: ip
Rattus norvegicus [1] = assay: Compound was evaluated in vivo its antagonist activity against apomorphine induced behavioral syndrome such as Stereotypy in rat after intraperitoneal administration; activity value ranges from 0.74-0.87
Procedure, shortened: (§1)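 Male Sprague-Dawley rats (275–325 g) got compound ip (saline, or acetic acid/distilled water vehicle) 60 min ahead of sc apomorphine 1 mg/kg given into the neck. Stereotypy strength was scored 5, 20, 40 and 60 min after apomorphine. […] It was computed by Theil's method with Sen tie correction, using 5–6+ dose levels and 6–8 animals per dose.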

Rattus norvegicus [2] = assay: Compound was evaluated in vivo for antagonist activity against apomorphine induced behavioral syndrome such as Hyperactivity in rat after intraperitoneal administration; activity value ranges from 0.14-0.18
Rattus norvegicus [3] = assay: Compound was evaluated in vivo its antagonist activity against apomorphine induced behavioral syndrome such as Stereotypy in rat after intraperitoneal administration; activity value ranges from 0.89-1.02; procedure, shortened: as §1
Rattus norvegicus [4] = assay: Compound was evaluated in vivo for antagonist activity against apomorphine induced behavioral syndrome such as Hyperactivity in rat after intraperitoneal administration; activity value ranges from 1.15-1.26
Rattus norvegicus [5] = assay: Compound was evaluated in vivo its antagonist activity against apomorphine induced behavioral syndrome such as Stereotypy in rat after intraperitoneal administration; activity value ranges from 0.24-0.25; procedure, shortened: as §1
Rattus norvegicus [6] = assay: Compound was evaluated in vivo for antagonist activity against apomorphine induced behavioral syndrome such as Hyperactivity in rat after intraperitoneal administration; activity value ranges from 0.11-0.13
Procedure, shortened: (§2)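 Male Sprague-Dawley rats (275–325 g) received test compound ip (in saline, or acetic acid plus distilled water) 60 min before apomorphine 1 mg/kg sc into the neck. Behaviour was scored at 5, 20, 40 and 60 min after apomorphine.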

Rattus norvegicus [7] = assay: Compound was evaluated in vivo for antagonist activity against apomorphine induced behavioral syndrome such as Hyperactivity in rat after intraperitoneal administration; activity value ranges from 0.42-0.43
Rattus norvegicus [8] = assay: Compound was evaluated in vivo its antagonist activity against apomorphine induced behavioral syndrome such as Stereotypy in rat after intraperitoneal administration; activity value ranges from 0.65-0.66; procedure, shortened: as §1
Rattus norvegicus [9] = assay: Compound was evaluated in vivo its antagonist activity against apomorphine induced behavioral syndrome such as Stereotypy in rat after intraperitoneal administration; activity value ranges from 2.0-2.0; procedure, shortened: as §1
Rattus norvegicus [10] = assay: Compound was evaluated in vivo for antagonist activity against apomorphine induced behavioral syndrome such as Hyperactivity in rat after intraperitoneal administration; activity value ranges from 1.07-1.15
Rattus norvegicus [11] = assay: Compound was evaluated in vivo for antagonist activity against apomorphine induced behavioral syndrome such as Hyperactivity in rat after intraperitoneal administration; activity value ranges from 6.0-6.2
Rattus norvegicus [12] = assay: Compound was evaluated in vivo its antagonist activity against apomorphine induced behavioral syndrome such as Stereotypy in rat after intraperitoneal administration; activity value ranges from 6.5-6.8; procedure, shortened: as §1
Rattus norvegicus [13] = assay: Compound was evaluated in vivo for antagonist activity against apomorphine induced behavioral syndrome such as Hyperactivity in rat after intraperitoneal administration; activity value ranges from 0.19-0.20
Rattus norvegicus [14] = assay: Compound was evaluated in vivo its antagonist activity against apomorphine induced behavioral syndrome such as Stereotypy in rat after intraperitoneal administration activity value ranges from 0.81-0.95; procedure, shortened: as §1
Rattus norvegicus [15] = assay: Compound was evaluated in vivo for antagonist activity against apomorphine induced behavioral syndrome such as Hyperactivity in rat after intraperitoneal administration; activity value ranges from 5.2-6.9
Rattus norvegicus [16] = assay: Compound was evaluated in vivo its antagonist activity against apomorphine induced behavioral syndrome such as Stereotypy in rat after intraperitoneal administration; activity value ranges from 15.1-15.8; procedure, shortened: as §1
Rattus norvegicus [17] = assay: Compound was evaluated in vivo for antagonist activity against apomorphine induced behavioral syndrome such as Hyperactivity in rat after intraperitoneal administration; activity value ranges from 2.7-3.8
Rattus norvegicus [18] = assay: Compound was evaluated in vivo for antagonist activity against apomorphine induced behavioral syndrome such as Hyperactivity in rat after intraperitoneal administration; activity value ranges from 0.65-0.85
Rattus norvegicus [19] = assay: Compound was evaluated in vivo its antagonist activity against apomorphine induced behavioral syndrome such as Stereotypy in rat after intraperitoneal administration; activity value ranges from 2.4-2.7; procedure, shortened: as §1
Rattus norvegicus [20] = assay: Compound was evaluated in vivo for antagonist activity against apomorphine induced behavioral syndrome such as Hyperactivity in rat after intraperitoneal administration; activity value ranges from 0.46-0.49
Rattus norvegicus [21] = assay: Compound was evaluated in vivo its antagonist activity against apomorphine induced behavioral syndrome such as Stereotypy in rat after intraperitoneal administration; activity value ranges from 1.8-2.2; procedure, shortened: as §1
Rattus norvegicus [22] = assay: Compound was evaluated in vivo its antagonist activity against apomorphine induced behavioral syndrome such as Stereotypy in rat after intraperitoneal administration; activity value ranges from 13.8-14.1; procedure, shortened: as §1
Rattus norvegicus [23] = assay: Compound was evaluated in vivo for antagonist activity against apomorphine induced behavioral syndrome such as Hyperactivity in rat after intraperitoneal administration; activity value ranges from 0.78-1.07
Rattus norvegicus [24] = assay: Compound was evaluated in vivo its antagonist activity against apomorphine induced behavioral syndrome such as Stereotypy in rat after intraperitoneal administration; activity value ranges from 0.56-0.95; procedure, shortened: as §1
Rattus norvegicus [25] = assay: Compound was evaluated in vivo for antagonist activity against apomorphine induced behavioral syndrome such as Hyperactivity in rat after intraperitoneal administration; activity value ranges from 0.45-0.49
Rattus norvegicus [26] = assay: Compound was evaluated in vivo for antagonist activity against apomorphine induced behavioral syndrome such as Hyperactivity in rat after intraperitoneal administration; activity value ranges from 0.36-0.43
Rattus norvegicus [27] = assay: Compound was evaluated in vivo its antagonist activity against apomorphine induced behavioral syndrome such as Stereotypy in rat after intraperitoneal administration; activity value ranges from 7.6-8.3; procedure, shortened: as §1
Rattus norvegicus [28] = assay: Compound was evaluated in vivo its antagonist activity against apomorphine induced behavioral syndrome such as Stereotypy in rat after intraperitoneal administration; activity value ranges from 0.30-0.33; procedure, shortened: as §1
Rattus norvegicus [29] = assay: Compound was evaluated in vivo for antagonist activity against apomorphine induced behavioral syndrome such as Hyperactivity in rat after intraperitoneal administration; activity value ranges from 0.054-0.055
Rattus norvegicus [30] = assay: Compound was evaluated in vivo its antagonist activity against apomorphine induced behavioral syndrome such as Stereotypy in rat after intraperitoneal administration; activity value ranges from 2.82-3.02; procedure, shortened: as §1
Rattus norvegicus [31] = assay: Compound was evaluated in vivo for antagonist activity against apomorphine induced behavioral syndrome such as Hyperactivity in rat after intraperitoneal administration; activity value ranges from 1.58-1.78
Rattus norvegicus [32] = assay: Compound was evaluated in vivo its antagonist activity against apomorphine induced behavioral syndrome such as Stereotypy in rat after intraperitoneal administration
Rattus norvegicus [33] = assay: Compound was evaluated in vivo for antagonist activity against apomorphine induced behavioral syndrome such as Hyperactivity in rat after intraperitoneal administration; activity value ranges from 0.27-0.35; procedure, shortened: as §2
Rattus norvegicus [34] = assay: Compound was evaluated in vivo its antagonist activity against apomorphine induced behavioral syndrome such as Stereotypy in rat after intraperitoneal administration; activity value ranges from 0.52-0.55; procedure, shortened: as §1
Rattus norvegicus [35] = assay: Compound was evaluated in vivo for antagonist activity against apomorphine induced behavioral syndrome such as Hyperactivity in rat after intraperitoneal administration; activity value ranges from 0.11-0.16

CCCc1ccc(OC)c(C(=O)NC[C@@H]2CCCN2CC)c1O
ED50 (Rattus norvegicus [1]): 0.79 µmol/kg
ED50 (Rattus norvegicus [2]): 0.16 µmol/kg

CCN1CCC[C@H]1CNC(=O)c1c(OC)ccc(C)c1O
ED50 (Rattus norvegicus [3]): 0.95 µmol/kg
ED50 (Rattus norvegicus [4]): 1.23 µmol/kg

CCc1ccc(OC)c(C(=O)NC[C@@H]2CCCN2CC)c1O
ED50 (Rattus norvegicus [5]): 0.25 µmol/kg
ED50 (Rattus norvegicus [6]): 0.12 µmol/kg

CCCN1CCC[C@H]1CNC(=O)c1c(OC)ccc(Br)c1O
ED50 (Rattus norvegicus [7]): 0.43 µmol/kg
ED50 (Rattus norvegicus [8]): 0.66 µmol/kg

CCN1CCC[C@H]1CNC(=O)c1c(OC)ccc(I)c1OC
ED50 (Rattus norvegicus [9]): 2.1 µmol/kg
ED50 (Rattus norvegicus [10]): 1.12 µmol/kg

CCN1CCC[C@H]1CNC(=O)c1c(O)ccc(Br)c1OC
ED50 (Rattus norvegicus [11]): 6.2 µmol/kg
ED50 (Rattus norvegicus [12]): 6.6 µmol/kg

CCN1CCC[C@H]1CNC(=O)c1c(OC)ccc(Cl)c1O
ED50 (Rattus norvegicus [13]): 0.2 µmol/kg
ED50 (Rattus norvegicus [14]): 0.87 µmol/kg

CCN1CCC[C@H]1CNC(=O)c1c(OC)ccc(Cl)c1OC
ED50 (Rattus norvegicus [15]): 6.3 µmol/kg

CCCN1CCC[C@H]1CNC(=O)c1c(OC)ccc(Br)c1OC
ED50 (Rattus norvegicus [16]): 15.5 µmol/kg
ED50 (Rattus norvegicus [17]): 3.4 µmol/kg

CCN1CCC[C@H]1CNC(=O)c1c(O)ccc(Cl)c1OC
ED50 (Rattus norvegicus [18]): 0.78 µmol/kg
ED50 (Rattus norvegicus [19]): 2.5 µmol/kg

CCOc1c(Br)ccc(OC)c1C(=O)NC[C@@H]1CCCN1CC
ED50 (Rattus norvegicus [20]): 0.47 µmol/kg
ED50 (Rattus norvegicus [21]): 1.9 µmol/kg

CCc1ccc(OC)c(C(=O)NC[C@@H]2CCCN2CC)c1OC
ED50 (Rattus norvegicus [22]): 14.1 µmol/kg
ED50 (Rattus norvegicus [23]): 0.95 µmol/kg

CCc1ccc(O)c(C(=O)NC[C@@H]2CCCN2CC)c1OC
ED50 (Rattus norvegicus [24]): 0.79 µmol/kg
ED50 (Rattus norvegicus [25]): 0.47 µmol/kg

CCN1CCC[C@H]1CNC(=O)c1c(O)cccc1OC
ED50 (Rattus norvegicus [26]): 0.4 µmol/kg
ED50 (Rattus norvegicus [27]): 7.8 µmol/kg

CCN1CCC[C@H]1CNC(=O)c1c(OC)ccc(Br)c1O (stereo in doubt; 11)
ED50 (Rattus norvegicus [28]): 0.32 µmol/kg
ED50 (Rattus norvegicus [29]): 0.055 µmol/kg

CCN1CCC[C@H]1CNC(=O)c1c(OC)ccc(Br)c1O (stereo in doubt; 26)
ED50 (Rattus norvegicus [30]): 0.32 µmol/kg
ED50 (Rattus norvegicus [31]): 0.055 µmol/kg

O=C(CCCN1CCC(O)(c2ccc(Cl)cc2)CC1)c1ccc(F)cc1 [HALOPERIDOL]
ED50 (Rattus norvegicus [32]): 0.27 µmol/kg
ED50 (Rattus norvegicus [33]): 0.29 µmol/kg

CCN1CCC[C@H]1CNC(=O)c1c(OC)ccc(I)c1O [IOLOPRIDE]
ED50 (Rattus norvegicus [34]): 0.54 µmol/kg
ED50 (Rattus norvegicus [35]): 0.15 µmol/kg
